# Laboratory results published in ChEMBL document CHEMBL2390917, “Synthesis and biological evaluation of 2-(5-methyl-4-phenyl-2-oxopyrrolidin-1-yl)-acetamide stereoisomers as novel positive allosteric modulators of sigma-1 receptor” (Bioorg Med Chem, 2013).
# The source made the active and inactive calls. No cut-off for these calls is given here.
# Legend:
# [1] = biological target: C-X-C chemokine receptor type 2 (Homo sapiens) (UniProt P25025); assay: Binding affinity to human CXCR2 at 10 uM by radioligand displacement assay relative to control
# [2] = biological target: Platelet-derived growth factor receptor (Homo sapiens) (UniProt P09619+P16234); assay: Binding affinity to PDGF receptor (unknown origin) at 10 uM by radioligand displacement assay relative to control; type: protein-complex assay
# Homo sapiens [3] = organism: Homo sapiens; assay: Binding affinity to GABA receptor (unknown origin) at 10 uM by radioligand displacement assay relative to control
# [4] = biological target: Galanin receptor type 1 (Homo sapiens) (UniProt P47211); assay: Binding affinity to human GAL1 receptor at 10 uM by radioligand displacement assay relative to control
# [5] = biological target: Endothelin-1 receptor (Homo sapiens) (UniProt P25101); assay: Binding affinity to human ETA receptor at 10 uM by radioligand displacement assay relative to control
# [6] = biological target: Endothelin receptor type B (Homo sapiens) (UniProt P24530); assay: Binding affinity to human ETB receptor at 10 uM by radioligand displacement assay relative to control
# [7] = biological target: D(1B) dopamine receptor (Homo sapiens) (UniProt P21918); assay: Binding affinity to human dopamine D5 receptor at 10 uM by radioligand displacement assay relative to control
# [8] = biological target: D(3) dopamine receptor (Homo sapiens) (UniProt P35462); assay: Binding affinity to human dopamine D3 receptor at 10 uM by radioligand displacement assay relative to control
# [9] = biological target: D(1A) dopamine receptor (Homo sapiens) (UniProt P21728); assay: Binding affinity to human dopamine D1 receptor at 10 uM by radioligand displacement assay relative to control
# [10] = biological target: Cholecystokinin receptor type A (Homo sapiens) (UniProt P32238); assay: Binding affinity to human CCK1 receptor at 10 uM by radioligand displacement assay relative to control
# [11] = biological target: Calcitonin gene-related peptide type 1 receptor (Homo sapiens) (UniProt Q16602); assay: Binding affinity to human CGRP receptor at 10 uM by radioligand displacement assay relative to control
# Homo sapiens [12] = organism: Homo sapiens; assay: Binding affinity to peripheral-type BZD receptor (unknown origin) at 10 uM by radioligand displacement assay relative to control
# [13] = biological target: Adrenergic receptor alpha-1 (Homo sapiens) (UniProt P35348+P25100+P35368); assay: Binding affinity to adrenergic alpha1 receptor (unknown origin) at 10 uM by radioligand displacement assay relative to control
# [14] = biological target: Adenosine receptor A1 (Homo sapiens) (UniProt P30542); assay: Binding affinity to human adenosine A1 receptor at 10 uM by radioligand displacement assay relative to control
# Mus musculus [15] = assay: Toxicity in ip dosed ICR mouse assessed as effect on motor strength measured within 5 secs by traction test; type: organism-based; conditions: in vivo, 5 s
# [16] = biological target: Sigma non-opioid intracellular receptor 1 (Homo sapiens, UniProt Q99720); assay: Binding affinity to sigma 1 receptor (unknown origin) at 10 uM by radioligand displacement assay
# Mus musculus [17] = assay: Toxicity in ip dosed ICR mouse assessed as effect on motor performance measured within 30 secs by chimney test; type: organism-based; conditions: in vivo, 0.5 min
# Mus musculus [18] = assay: Toxicity in ip dosed ICR mouse assessed as effect on motor coordination measured within 120 secs by rotarod test; type: organism-based; conditions: in vivo, 2 min
# Mus musculus [19] = assay: Toxicity in ICR mouse assessed as effect on locomotor activity measured moved distance per 4 mins at 100 mg/kg, ip after 180 mins by open field test (reference value: 436 125 cm); type: organism-based; design: dose 100 mg/kg, route intraperitoneal; conditions: in vivo
# Mus musculus [20] = assay: Cognitive enhancing effect in ICR mouse assessed as increase in retention latency at 10 mg/kg, ip administered 60 mins prior to testing measured after 24 hrs by passive avoidance test relative to control; type: functional; conditions: route intraperitoneal
# Mus musculus [21] = assay: Cognitive enhancing effect in ip dosed ICR mouse assessed as increase in retention latency administered 60 mins prior to testing measured after 24 hrs by passive avoidance test; type: functional, organism-based
# Mus musculus [22] = assay: Cognitive enhancing effect in ICR mouse assessed as increase in retention latency at 1 mg/kg, ip administered 60 mins prior to testing measured after 24 hrs by passive avoidance test relative to control; type: functional; conditions: route intraperitoneal
# [23] = biological target: Sigma non-opioid intracellular receptor 1 (Rattus norvegicus) (UniProt Q9R0C9); assay: Positive allosteric modulation of Wistar rat sigma 1 receptor assessed as increase in electrically-stimulated vas deferens contraction at 10 uM after 10 mins
# How it was run: (§1)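 Isolated rat vas deferens, proximal ~15 mm segments, in K-H buffer at 32 °C gassed […], with 1.0 g passive tension and a 60 min adaptation. Field-stimulated at 0.1 Hz, 1 ms, 50 V. Cumulative PRE-084 (1–100 µM) was given, then washout and a 30 min rest. Test compound 10 µM was added for 10 min before cumulative PRE-084. Response is % increase over baseline amplitude; n=6, mean ± SEM, paired t-test.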
# [24] = biological target: Sigma non-opioid intracellular receptor 1 (Rattus norvegicus) (UniProt Q9R0C9); assay: Positive allosteric modulation of Wistar rat sigma 1 receptor assessed as potentiation of PRE-084 effect on electrically-stimulated vas deferens contraction at 10 uM preincubated for 10 mins followed by PRE-084 addition; how it was run: as §1
# [25] = biological target: Neurotensin receptor type 1 (Homo sapiens) (UniProt P30989); assay: Binding affinity to NTS1 receptor (unknown origin) at 10 uM by radioligand displacement assay relative to control
# Homo sapiens [26] = organism: Homo sapiens; assay: Binding affinity to sodium channel site 2 (unknown origin) at 10 uM by radioligand displacement assay relative to control
# [27] = biological target: 5-hydroxytryptamine receptor 6 (Homo sapiens) (UniProt P50406); assay: Binding affinity to human 5-HT6 receptor at 10 uM by radioligand displacement assay relative to control
# [28] = biological target: 5-hydroxytryptamine receptor 1B (Homo sapiens) (UniProt P28222); assay: Binding affinity to 5-HT1B receptor (unknown origin) at 10 uM by radioligand displacement assay relative to control
# Homo sapiens [29] = organism: Homo sapiens; assay: Binding affinity to PCP receptor (unknown origin) at 10 uM by radioligand displacement assay relative to control
# [30] = biological target: Delta-type opioid receptor (Homo sapiens) (UniProt P41143); assay: Binding affinity to delta opioid receptor (unknown origin) at 10 uM by radioligand displacement assay relative to control
# [31] = biological target: Neuromedin-K receptor (Homo sapiens) (UniProt P29371); assay: Binding affinity to human NK3 receptor at 10 uM by radioligand displacement assay relative to control
# [32] = biological target: Muscarinic acetylcholine receptor M3 (Homo sapiens) (UniProt P20309); assay: Binding affinity to human muscarinic M3 receptor at 10 uM by radioligand displacement assay relative to control
# [33] = biological target: Melatonin receptor type 1A (Homo sapiens) (UniProt P48039); assay: Binding affinity to human ML1A receptor at 10 uM by radioligand displacement assay relative to control
# [34] = biological target: Muscarinic acetylcholine receptor M1 (Homo sapiens) (UniProt P11229); assay: Binding affinity to human muscarinic M1 receptor at 10 uM by radioligand displacement assay relative to control
# [35] = biological target: Melanocortin receptor 4 (Homo sapiens) (UniProt P32245); assay: Binding affinity to human MC4 receptor at 10 uM by radioligand displacement assay relative to control
# Sequence of Sigma non-opioid intracellular receptor 1 (Rattus norvegicus) (Q9R0C9 whole entry): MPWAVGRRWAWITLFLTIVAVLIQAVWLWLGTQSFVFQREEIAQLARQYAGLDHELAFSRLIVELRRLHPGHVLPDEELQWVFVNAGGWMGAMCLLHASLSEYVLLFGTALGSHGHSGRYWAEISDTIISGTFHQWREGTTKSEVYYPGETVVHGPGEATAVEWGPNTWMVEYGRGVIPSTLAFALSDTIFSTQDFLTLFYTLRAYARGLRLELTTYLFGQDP
# Sequence of Muscarinic acetylcholine receptor M3 (Homo sapiens) (P20309 whole entry, looked up): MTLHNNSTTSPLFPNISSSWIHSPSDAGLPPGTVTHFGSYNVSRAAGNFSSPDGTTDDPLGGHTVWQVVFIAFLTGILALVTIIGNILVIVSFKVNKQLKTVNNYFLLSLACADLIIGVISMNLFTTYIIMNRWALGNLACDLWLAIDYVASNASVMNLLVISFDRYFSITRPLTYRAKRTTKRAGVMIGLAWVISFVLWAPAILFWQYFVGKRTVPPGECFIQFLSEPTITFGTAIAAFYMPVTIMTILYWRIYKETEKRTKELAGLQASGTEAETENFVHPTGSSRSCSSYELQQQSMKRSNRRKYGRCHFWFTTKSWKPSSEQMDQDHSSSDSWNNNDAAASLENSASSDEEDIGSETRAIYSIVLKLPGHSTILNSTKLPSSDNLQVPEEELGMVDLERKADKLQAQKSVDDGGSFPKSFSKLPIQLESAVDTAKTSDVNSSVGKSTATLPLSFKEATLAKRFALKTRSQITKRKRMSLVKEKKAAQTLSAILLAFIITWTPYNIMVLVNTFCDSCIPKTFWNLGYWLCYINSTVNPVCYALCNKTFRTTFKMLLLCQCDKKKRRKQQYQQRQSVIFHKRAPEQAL
# Sequence of D(3) dopamine receptor (Homo sapiens) (P35462 whole entry): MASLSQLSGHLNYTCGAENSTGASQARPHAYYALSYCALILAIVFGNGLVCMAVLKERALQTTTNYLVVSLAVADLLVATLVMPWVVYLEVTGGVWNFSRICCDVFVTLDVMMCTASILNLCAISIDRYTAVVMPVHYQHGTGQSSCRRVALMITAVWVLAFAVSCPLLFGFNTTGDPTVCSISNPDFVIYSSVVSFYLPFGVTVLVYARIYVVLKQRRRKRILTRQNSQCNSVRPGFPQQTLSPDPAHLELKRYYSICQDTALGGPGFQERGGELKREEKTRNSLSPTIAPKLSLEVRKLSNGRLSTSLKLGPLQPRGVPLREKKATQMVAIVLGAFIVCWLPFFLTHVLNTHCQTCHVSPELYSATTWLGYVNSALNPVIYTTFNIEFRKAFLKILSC
# Sequence of Delta-type opioid receptor (Homo sapiens) (P41143 whole entry): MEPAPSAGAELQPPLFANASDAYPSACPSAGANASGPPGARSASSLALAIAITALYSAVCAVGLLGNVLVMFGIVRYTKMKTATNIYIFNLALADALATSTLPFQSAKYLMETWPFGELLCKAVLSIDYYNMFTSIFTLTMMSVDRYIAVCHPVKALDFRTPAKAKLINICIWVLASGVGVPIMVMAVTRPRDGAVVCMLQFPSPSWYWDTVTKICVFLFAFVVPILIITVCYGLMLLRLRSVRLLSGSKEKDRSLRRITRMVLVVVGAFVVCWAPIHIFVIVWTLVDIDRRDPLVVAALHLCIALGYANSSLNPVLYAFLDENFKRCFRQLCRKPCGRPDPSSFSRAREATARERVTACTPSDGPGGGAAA
# Sequence of Adenosine receptor A1 (Homo sapiens) (P30542 whole entry): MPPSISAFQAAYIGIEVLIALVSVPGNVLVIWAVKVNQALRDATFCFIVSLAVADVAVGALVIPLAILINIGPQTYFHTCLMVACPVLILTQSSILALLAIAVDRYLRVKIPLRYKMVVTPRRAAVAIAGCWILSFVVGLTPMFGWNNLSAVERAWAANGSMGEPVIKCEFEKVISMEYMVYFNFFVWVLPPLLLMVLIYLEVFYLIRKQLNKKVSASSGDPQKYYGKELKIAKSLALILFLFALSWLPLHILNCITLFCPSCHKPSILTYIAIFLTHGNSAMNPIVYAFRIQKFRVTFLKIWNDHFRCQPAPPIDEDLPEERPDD
# Sequence of 5-hydroxytryptamine receptor 1B (Homo sapiens) (P28222 whole entry): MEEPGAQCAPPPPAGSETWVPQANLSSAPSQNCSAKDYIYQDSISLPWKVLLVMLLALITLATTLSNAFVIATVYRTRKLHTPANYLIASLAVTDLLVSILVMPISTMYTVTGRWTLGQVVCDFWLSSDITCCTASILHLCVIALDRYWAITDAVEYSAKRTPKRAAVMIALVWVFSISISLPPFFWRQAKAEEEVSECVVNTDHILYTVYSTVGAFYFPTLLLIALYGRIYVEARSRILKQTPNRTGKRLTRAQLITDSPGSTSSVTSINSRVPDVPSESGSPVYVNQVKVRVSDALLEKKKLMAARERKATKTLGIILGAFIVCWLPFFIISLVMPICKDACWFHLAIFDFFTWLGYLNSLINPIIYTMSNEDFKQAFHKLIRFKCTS
# Sequence of Neuromedin-K receptor (Homo sapiens) (P29371 whole entry): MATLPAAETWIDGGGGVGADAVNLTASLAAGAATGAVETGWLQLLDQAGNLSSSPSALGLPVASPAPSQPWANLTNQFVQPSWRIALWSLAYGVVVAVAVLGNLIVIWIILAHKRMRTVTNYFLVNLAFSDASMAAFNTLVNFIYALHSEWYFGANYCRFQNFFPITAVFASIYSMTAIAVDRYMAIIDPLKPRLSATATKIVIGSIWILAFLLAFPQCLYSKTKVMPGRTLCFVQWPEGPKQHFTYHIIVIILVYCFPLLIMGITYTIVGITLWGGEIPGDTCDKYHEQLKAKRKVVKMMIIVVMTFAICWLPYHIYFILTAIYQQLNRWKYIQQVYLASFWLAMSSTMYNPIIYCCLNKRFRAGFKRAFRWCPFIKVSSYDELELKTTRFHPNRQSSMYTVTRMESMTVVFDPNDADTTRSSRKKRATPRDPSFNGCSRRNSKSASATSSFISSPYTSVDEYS
# Sequence of Cholecystokinin receptor type A (Homo sapiens) (P32238 whole entry): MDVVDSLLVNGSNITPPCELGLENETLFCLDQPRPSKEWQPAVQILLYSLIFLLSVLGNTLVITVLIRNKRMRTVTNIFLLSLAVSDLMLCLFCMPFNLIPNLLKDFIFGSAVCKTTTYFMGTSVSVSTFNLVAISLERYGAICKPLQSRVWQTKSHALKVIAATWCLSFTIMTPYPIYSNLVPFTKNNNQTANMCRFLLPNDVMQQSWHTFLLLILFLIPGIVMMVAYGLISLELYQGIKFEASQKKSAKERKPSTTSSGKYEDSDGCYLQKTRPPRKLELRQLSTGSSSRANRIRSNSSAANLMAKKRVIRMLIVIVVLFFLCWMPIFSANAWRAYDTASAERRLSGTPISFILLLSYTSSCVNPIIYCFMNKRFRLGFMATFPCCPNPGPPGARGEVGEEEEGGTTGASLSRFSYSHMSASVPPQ
# Sequence of 5-hydroxytryptamine receptor 6 (Homo sapiens) (P50406 whole entry): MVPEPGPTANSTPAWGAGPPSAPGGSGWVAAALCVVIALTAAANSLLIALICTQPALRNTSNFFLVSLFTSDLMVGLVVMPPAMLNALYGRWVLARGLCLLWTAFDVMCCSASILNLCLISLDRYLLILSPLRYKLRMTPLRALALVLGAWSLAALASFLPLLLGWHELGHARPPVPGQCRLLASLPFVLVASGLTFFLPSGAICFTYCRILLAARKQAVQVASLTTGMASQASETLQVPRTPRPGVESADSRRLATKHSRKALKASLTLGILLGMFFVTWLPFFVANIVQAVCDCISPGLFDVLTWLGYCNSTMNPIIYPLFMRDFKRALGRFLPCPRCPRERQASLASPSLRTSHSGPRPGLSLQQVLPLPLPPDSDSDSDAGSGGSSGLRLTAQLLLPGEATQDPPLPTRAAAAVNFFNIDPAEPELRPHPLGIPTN
# Sequence of Neurotensin receptor type 1 (Homo sapiens) (P30989 whole entry): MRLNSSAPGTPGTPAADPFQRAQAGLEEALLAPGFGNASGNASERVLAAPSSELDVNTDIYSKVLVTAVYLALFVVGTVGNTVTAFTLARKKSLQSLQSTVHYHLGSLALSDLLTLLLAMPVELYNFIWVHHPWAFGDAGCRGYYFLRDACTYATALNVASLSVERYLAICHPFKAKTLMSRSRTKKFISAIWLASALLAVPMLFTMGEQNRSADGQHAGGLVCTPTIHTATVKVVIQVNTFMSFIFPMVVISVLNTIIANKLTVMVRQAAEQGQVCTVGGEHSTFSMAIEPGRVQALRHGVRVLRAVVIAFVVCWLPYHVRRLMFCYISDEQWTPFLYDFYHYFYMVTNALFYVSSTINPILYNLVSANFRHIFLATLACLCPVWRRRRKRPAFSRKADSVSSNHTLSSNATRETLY
# Sequence of D(1B) dopamine receptor (Homo sapiens) (P21918 whole entry): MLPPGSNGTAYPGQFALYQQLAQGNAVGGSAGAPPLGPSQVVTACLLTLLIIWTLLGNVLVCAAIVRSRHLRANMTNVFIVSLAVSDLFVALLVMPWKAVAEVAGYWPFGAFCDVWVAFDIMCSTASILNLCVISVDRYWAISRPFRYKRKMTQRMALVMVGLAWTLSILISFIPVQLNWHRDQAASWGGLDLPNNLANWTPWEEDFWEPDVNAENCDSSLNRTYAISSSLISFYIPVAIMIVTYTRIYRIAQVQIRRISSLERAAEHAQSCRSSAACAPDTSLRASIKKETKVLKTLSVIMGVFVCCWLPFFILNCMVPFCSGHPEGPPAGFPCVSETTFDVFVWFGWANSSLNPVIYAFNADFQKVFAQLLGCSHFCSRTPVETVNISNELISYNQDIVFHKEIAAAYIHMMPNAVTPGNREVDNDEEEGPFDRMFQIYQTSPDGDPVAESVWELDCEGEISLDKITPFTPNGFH
# Sequence of C-X-C chemokine receptor type 2 (Homo sapiens) (P25025 whole entry): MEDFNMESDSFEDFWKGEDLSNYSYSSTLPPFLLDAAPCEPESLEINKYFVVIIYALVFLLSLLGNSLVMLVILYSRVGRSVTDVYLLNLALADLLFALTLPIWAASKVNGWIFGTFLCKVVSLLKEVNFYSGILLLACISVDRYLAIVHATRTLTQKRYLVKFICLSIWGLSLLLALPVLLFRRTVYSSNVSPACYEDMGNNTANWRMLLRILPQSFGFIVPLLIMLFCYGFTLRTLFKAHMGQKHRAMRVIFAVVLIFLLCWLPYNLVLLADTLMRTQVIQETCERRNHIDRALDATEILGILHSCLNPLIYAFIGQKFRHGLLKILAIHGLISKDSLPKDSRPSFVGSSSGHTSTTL
compound,measurement,setting,value
C[C@H]1[C@@H](c2ccccc2)CC(=O)N1CC(N)=O,inhibition,[1],2%
same,inhibition,[2],-6%
same,inhibition,Homo sapiens [3],13%
same,inhibition,[4],-2%
same,inhibition,[5],-2%
same,inhibition,[6],2%
same,inhibition,[7],-3%
same,inhibition,[8],7%
same,inhibition,[9],-6%
same,inhibition,[10],9%
same,inhibition,[11],1%
same,inhibition,Homo sapiens [12],3%
same,inhibition,[13],-5%
same,inhibition,[14],2%
same,ED50,Mus musculus [15],595 mg/kg
same,Activity,[16],inactive
same,ED50,Mus musculus [17],349 mg/kg
same,ED50,Mus musculus [18],453 mg/kg
same,Activity,Mus musculus [19],450 cm
same,Activity,Mus musculus [20],211%
same,Activity,Mus musculus [21],Dose-dependent effect
same,Activity,Mus musculus [22],194%
same,Activity,[23],inactive
same,Activity,[24],Active
same,inhibition,[25],-3%
same,inhibition,Homo sapiens [26],5%
same,inhibition,[27],-10%
same,inhibition,[28],0%
same,inhibition,Homo sapiens [29],6%
same,inhibition,[30],-4%
same,inhibition,[31],-7%
same,inhibition,[32],-7%
same,inhibition,[33],-6%
same,inhibition,[34],-4%
same,inhibition,[35],4%
